What was measured:
[1] = test system: Na+/K+-ATPase α1,2,3 subunit of the porcine cortex; experiment: Na+/K+-ATPase inhibition assay; type: biochemical; conditions: 0.1 μM compound, 30 min co-incubation, positive control = 100% activity
How it was run: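 Porcine cortex Na+/K+-ATPase (α1,2,3; 0.05 U/mL) was preincubated 30 min with test compound (0.1 μM) in 40 mM Tris–HCl pH 7.5, 80 mM NaCl, 1 mM EDTA and 8 mM MgAc2. ATP (4 mM) was then added and the reaction stopped after 30 min. Released Pi was read by malachite green at 600 nm after subtracting the no-enzyme control. Uninhibited enzyme defined 100% activity. Run in triplicate.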

A549 cells [2] = experiment: MTT cell viability assay, A549; type: cell-based; conditions: read-out: IC50 A549 cell line, 48 h, human non-small-cell lung cancer A549
How it was run: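 A549 cells (1 × 10^4/well), cultured in DMEM with 10% FBS and antibiotics, were exposed to a range of concentrations of the […] test compound for 48 h. MTT was added (1 mg/mL final) for 4 h at 37 °C, formazan was dissolved in DMSO, and absorbance was read at 570 nm. Cells given 0.5% DMSO defined 100% viability. IC50 came from dose–response curves.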

MRC-5 cells = experiment: MTT cell viability assay, MRC-5; type: cell-based; conditions: read-out: IC50 non-tumor MRC-5 cell line, 48 h, human fetal lung fibroblast MRC-5
A549 cells [3] = experiment: Cell binding of radiolabeled compound; design: species or system human
How it was run: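 A549 and MRC-5 cells were grown in DMEM with 10% FBS and 1% penicillin/streptomycin (37 °C, 5% CO2), trypsinised, resuspended in PBS pH 7.4 and trypan-blue counted. Labelled test compound (0.1 μM), 99mTc-chelator alone (1.3 μM), or test compound plus 10-fold excess unlabelled cardenolide was shaken with 250 000 viable cells/tube (140 rpm, 120 min, 37 °C). Pellets were counted. Three biological × three technical replicates.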

[4] = Radiochemical stability in saline; type: physicochemical; conditions: NaCl 0.9% (w/v), room temperature (23 °C), up to 24 h
How it was run: (§1)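 The 99mTc-labelled test compound was incubated in 0.9% NaCl at 23 °C or in plasma at 37 °C with agitation. Samples were taken at 1, 2, 4, 8 and 24 h. Radiochemical purity was measured by TLC in acetone (free pertechnetate) and glacial acetic acid/water 15:85 (99mTcO2), with strips counted by scintillation. There were 6 samples per time point, each assessed in duplicate.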

[5] = Radiochemical stability in plasma; type: in vitro ADME; conditions: 37 °C, under agitation, up to 24 h
How it was run: as §1

[6] = Blood clearance in healthy mice; type: in vivo; conditions: healthy BALB/c mice, i.v. tail vein
How it was run: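 Female BALB/c mice (20 g, 8 weeks old; n = 6 per time point) received 100 μL (3.7 MBq) of diluted 99mTc-labelled test compound (final volume 1800 μL) by tail vein. Blood was sampled at 5, 15, 30, 60, 120 and 240 min, weighed and counted for radioactivity. Percent injected dose per mL blood (%ID/mL) was plotted against time.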

[7] = Biodistribution in healthy mice; type: in vivo, BALB/c mice; conditions: i.v.

## O=C(O)CN(CCN(CC(=O)O)CC(=O)O)CCN(CC(=O)O)CC(=O)O [DTPA, diethylenetriaminepentaacetic acid]
[1]
  Na+/K+-ATPase enzymatic activity remaining: no influence

## C[C@]12CC[C@H](O)C[C@H]1CC[C@@H]1[C@@H]2CC[C@]2(C)[C@@H](C3=CC(=O)OC3)CC[C@]12O [DIG, digitoxigenin]
[1]
  Na+/K+-ATPase enzymatic activity remaining: less than 50%

## ^99mTc-DTPA–digitoxigenin
A549 cells [2]
  IC50: 120 nM
MRC-5 cells
  IC50: 780 nM
[1]
  Na+/K+-ATPase enzymatic activity remaining: less than 50%
A549 cells [3]; 0.1 μM, 10-fold excess of free digitoxigenin, 2 h
  Binding to A549 cells when co-incubated with free digitoxigenin: reduced to the rate of non-tumor MRC-5 cells
A549 cells [3]; 0.1 μM, 2 h incubation, 37 °C
  Binding to A549 cells compared with non-tumor MRC-5 cells: significantly higher binding
[4]
  Radiochemical stability in saline: remained stable
[5]
  Radiochemical stability in plasma: remained stable
[6]
  Blood half-life: 11.7 min
[7]; 30 min
  Biodistribution, blood: 0.51 %ID/g
  Biodistribution, heart: 0.31 %ID/g
  Biodistribution, intestine: 24.97 %ID/g
  Biodistribution, kidney: 1.64 %ID/g
  Biodistribution, liver: 4.74 %ID/g
  Biodistribution, lungs: 1.46 %ID/g
  Biodistribution, muscle: 0.50 %ID/g
  Biodistribution, spleen: 0.90 %ID/g
  Biodistribution, thyroid: 0.59 %ID/g
[7]; 2 h
  Biodistribution, blood: 0.43 %ID/g
  Biodistribution, heart: 0.32 %ID/g
  Biodistribution, intestine: 27.06 %ID/g
  Biodistribution, kidney: 1.48 %ID/g
  Biodistribution, liver: 2.34 %ID/g
  Biodistribution, lungs: 0.6 %ID/g
  Biodistribution, muscle: 0.26 %ID/g
  Biodistribution, spleen: 0.85 %ID/g
  Biodistribution, thyroid: 0.59 %ID/g

## O=C([O-])CN(CCN(CC(=O)[O-])CC(=O)[O-])CCN(CC(=O)[O-])CC(=O)[O-].[99Tc+4] [^99mTc-DTPA, reference compound]
A549 cells [3]; 1.3 μM, 2 h incubation, 37 °C
  Affinity to A549 cancer cells: low affinity

Source: publication PMC6933791 (ACS Omega, 2019)
